# Experimental data: article PMC9075022 (Research in Pharmaceutical Sciences, 2022)
# Read-outs that look alike come from different tables or passages of the source.
# How the values were obtained:
# [1] = tested on: fibroblast cell line; assay: In vitro antiproliferative MTT assay, fibroblast; type: cell-based; settings: 48 h
# Method in brief: (§1)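 PC12 (rat pheochromocytoma) or fibroblast cells at 5000/well in DMEM with 10% heat-inactivated FBS, penicillin 100 U/mL and streptomycin 100 μg/mL, grown 24 h. At 80% confluence, test compound or docetaxel/cisplatin controls were added at 1–360 μg/mL for 48 h. MTT (5 mg/mL in PBS pH 7.4) added for 3–4 h; formazan dissolved in DMSO, read at 570 nm. Triplicate; IC50 calculated.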
# [2] = tested on: PC12 cell line; assay: In vitro antiproliferative MTT assay, PC12; type: cell-based, rat; settings: 48 h
# Method in brief: as §1
# [3] = tested on: PC12 cells; assay: Cellular uptake by fluorescent microscopy; type: cell-based, rat; settings: 100 μg/mL, 24 h incubation, 37 °C
# Method in brief: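 PC12 cells at 5 × 10^4 cells/well in DMEM with 10% FBS and antibiotics, kept at 37 °C in 5% CO2. Exposed to test compound at 37 °C for 24 h. Washed three times with cold PBS, then 3 min in sterile distilled water. Intrinsic compound fluorescence imaged without staining by fluorescence microscopy (bright field, DAPI, GFP channels), compared with untreated cells.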
# [4] = tested on: formation of β-hematin; assay: In vitro β-hematin inhibition assay; type: biochemical; settings: 200 μg/mL, 60 °C, 24 h; positive if more than 90%
# Method in brief: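 Heme detoxification (ITHD) assay. Hemin chloride was dissolved in DMSO and diluted to 60 μg/mL in 1 M acetate buffer pH 4.5. Tween 20 stock was 0.012 g/L; compound was dissolved in DMSO. Hemin, sample and Tween were mixed 9:9:2 in triplicate, final 200 μg/mL. Controls: hemin-free matrix blanks, DMSO negative, chloroquine phosphate positive. Incubated 60 °C, 24 h; mixed and absorbance read at 405 nm.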
# [5] = tested on: P. falciparum; settings: cited from earlier work
structure (smiles),measurement,setting,value
"Cc1c(OCc2ccccc2)c(=O)ccn1CCCOC(=O)c1ccc(Cl)cc1Cl [7a, 3-(3-(benzyloxy)-2-methyl-4-oxopyridin-1(4H)-yl) propyl 2,4-dichlorobenzoate]",IC50 on fibroblast cell line,[1],44 µg/mL
same,IC50 against PC12,[2],37 µg/mL
same,cellular uptake (fluorescent emission),[3],cellular uptake potential
same,Heme inhibition (%),[4],39%
"N.N.[Cl][Pt][Cl] [cisplatin, reference compound]",IC50 against PC12,[2],8 µg/mL
Cc1occc(=O)c1O [Maltol],inhibition of growth of P. falciparum compared to control,[5]; 0.01 mM,about 15%
same,inhibition of growth of P. falciparum compared to control,[5]; 0.10 mM,~50%
"Cc1c(OCc2ccccc2)c(=O)ccn1CCCO [alcoholic precursor, 3-(benzyloxy) -1-(3-hydroxypropyl) -2-methylpyridin-4(1H)-one]",toxicity against PC12 in words,[2]; 1-360 μg/mL,didn’t display remarkable toxicity in defined concentrations
